# Laboratory results taken from ChEMBL document CHEMBL2401619, “Novel small molecule inhibitors targeting the "switch region" of bacterial RNAP: structure-based optimization of a virtual screening hit” (Eur J Med Chem, 2013).
# Key:
# [1] = Inhibition of Escherichia coli RNAP assessed as incorporation of [5,6-3H]UTP preincubated for 10 mins followed by DNA template and ATP, CTP, GTP, UTP, [5,6-3H]UTP addition measured after 10 mins by scintillation counting analysis
# Procedure, shortened: (§1)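 Purchased E. coli RNAP holoenzyme (1 unit, 0.5 µg) with 40 mM Tris-HCl pH 7.5, 150 mM KCl, 10 mM MgCl2, 10 mM DTT, 0.1% CHAPS, RNase inhibitor and compound in 2% DMSO final, preincubated 10 min at 25 °C. Reaction started with religated pcDNA3.1 template (3500 ng), 400 µM ATP/CTP/GTP, 100 µM UTP and 60 nCi [3H]-UTP, then run 10 min at 37 °C. TCA-precipitated RNA counted by scintillation and compared with DMSO controls.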
# Escherichia coli [2] = test: Antibacterial activity against Escherichia coli expressing ToLC mutant assessed as growth inhibiiton after 18 hrs; type: functional
# Procedure, shortened: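 E. coli TolC (efflux-defective) in LB, start OD600 0.03, compounds predissolved in DMSO (max 1% final); serial dilutions, final 0.02–100 µg/mL, each concentration in duplicate. OD read at compound addition and after 18 h at 37 °C, 50 rpm. MIC = lowest concentration with no detectable growth; mean of two independent runs (three if MIC < 10 µg/mL).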
# Escherichia coli [3] = test: Inhibition of Escherichia coli RNAP assessed as incorporation of [5,6-3H]UTP at 50 uM preincubated for 10 mins followed by DNA template and ATP, CTP, GTP, UTP, [5,6-3H]UTP addition measured after 10 mins by scintillation counting analysis relative to control; procedure, shortened: as §1
# Pseudomonas aeruginosa = test: Antibacterial activity against Pseudomonas aeruginosa PAO1 assessed as growth inhibiiton after 18 hrs; type: functional; conditions: PAO1, 18 h
# Procedure, shortened: (§2)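 Broth dilution in LB, start OD600 0.03, compounds predissolved in DMSO (max 1% final), serial dilutions 0.02–100 µg/mL tested in duplicate. Incubation 18 h, 37 °C, 50 rpm (200 rpm for PAO1). OD read at start and after incubation. MIC is the lowest concentration with no detectable growth. Values are means of two independent runs, three if MIC <10 µg/mL.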
# [4] = Antibacterial activity against Bacillus subtilis subsp. subtilis assessed as growth inhibiiton after 18 hrs; type: functional; procedure, shortened: as §2
# Escherichia coli [5] = test: Antibacterial activity against Escherichia coli K-12 assessed as growth inhibiiton after 18 hrs; type: functional; conditions: K-12, 18 h; procedure, shortened: as §2
# Staphylococcus aureus = test: Antibacterial activity against Staphylococcus aureus subsp. aureus Newman assessed as growth inhibiiton after 18 hrs; type: functional; procedure, shortened: as §2
# Escherichia coli [6] = test: Reduction of resistance frequencies in Escherichia coli expressing ToLC mutant at 2 x MIC after 16 hrs relative to rifampicin, myxopyronin; type: functional
# Procedure, shortened: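 E. coli TolC cell count per mL set by plating dilutions on LB agar and counting colonies. […] Resistance frequency derived from the threshold inoculum at which growth (resistance) appeared.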
# Escherichia coli [7] = test: Inhibition of Escherichia coli RNAP assessed as incorporation of [5,6-3H]UTP at 25 uM preincubated for 10 mins followed by DNA template and ATP, CTP, GTP, UTP, [5,6-3H]UTP addition measured after 10 mins by scintillation counting analysis relative to control; procedure, shortened: as §1
# Escherichia coli [8] = test: Inhibition of Escherichia coli RNAP assessed as incorporation of [5,6-3H]UTP at 100 uM preincubated for 10 mins followed by DNA template and ATP, CTP, GTP, UTP, [5,6-3H]UTP addition measured after 10 mins by scintillation counting analysis relative to control; procedure, shortened: as §1
# Escherichia coli [9] = test: Inhibition of RNAP in Escherichia coli expressing ToLC mutant assessed as reduction of RNA level at 100 uM after 40 mins by whole cell assay in presence of [3H]-uridine relative to control
# Procedure, shortened: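 E. coli TolC grown in LB. 3H-uridine (1 µCi/mL) added in log phase, 3 min before compound (100 µM, 0.5% DMSO). 300 µL culture harvested 40 min later and precipitated with 2 volumes of 10% TCA for 45 min at 4 °C. Precipitate collected on glass-fibre filters and radioactivity counted.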
SMILES,IC50 [1] [µM],pIC50 [1],MIC (Escherichia coli [2]) [µg/mL],MIC (Pseudomonas aeruginosa) [µg/mL],MIC [4] [µg/mL],MIC (Escherichia coli [5]) [µg/mL],MIC (Staphylococcus aureus) [µg/mL],other results
CCN(Cc1ccccc1)C(=O)Nc1cc(-c2ccc(OC)cc2)sc1C(=O)O,240,3.62,15,,,,,
CCCN(CCc1ccccc1)C(=O)Nc1cc(-c2ccc(Cl)c(Cl)c2)sc1C(=O)O,12,,> 25,,,,,
CCN(Cc1ccccc1)C(=O)Nc1cc(-c2ccc(Cl)c(CCCCNC(=O)OC)c2)sc1C(=O)O,20,,25,,,,,
CCN(Cc1ccccc1)C(=O)Nc1cc(-c2cccc([N+](=O)[O-])c2)sc1C(=O)O,80,4.1,22,,,,,
CCOC(=O)c1c(NC(=O)Nc2ccccc2)sc2c1CCCCCC2 [UREIDOTHIOPHENE],,,,,,,,inhibition (Escherichia coli [3]): 2%
CCN(Cc1ccccc1)C(=O)Nc1cc(-c2ccc(Cl)cc2)sc1C(=O)O,75,4.12,11,,,,,
CCN(Cc1ccccc1)C(=O)Nc1cc(-c2cccc(Cl)c2)sc1C(=O)O,72,4.14,9,> 100,12,> 100,21,fold change (FC) (Escherichia coli [6]): >500
CCCCN(Cc1ccccc1)C(=O)Nc1cc(-c2ccc(Cl)c(Cl)c2)sc1C(=O)O,9,,> 50,> 50,> 50,> 50,> 50,
CCN(C(=O)Nc1cc(-c2ccc(Cl)c(Cl)c2)sc1C(=O)O)c1ccccc1,36,,16,,,,,
O=C(Nc1ccccc1)Nc1sc2c(c1C(=O)O)CCCCCC2,,,> 25,,,,,inhibition (Escherichia coli [7]): 3%
O=C(NCc1ccccc1)Nc1cc(-c2ccc(Cl)c(Cl)c2)sc1C(=O)O,45,,10,,,,,
CCCN(Cc1ccccc1)C(=O)Nc1cc(-c2ccc(Cl)c(Cl)c2)sc1C(=O)O,14,,> 25,,,,,
CC(C)(C)OC(=O)c1c(NC(=O)Nc2ccccc2)sc2c1CCCCCC2,,,33,,,,,inhibition (Escherichia coli [8]): 4%
CCN(Cc1ccccc1)C(=O)Nc1cc(-c2ccc(Cl)c(C(F)(F)F)c2)sc1C(=O)O,21,4.68,12,> 50,20,> 50,5,
CCN(Cc1ccccc1)C(=O)Nc1cc(-c2ccc(Cl)cc2Cl)sc1C(=O)O,32,4.49,8,> 50,10,> 50,12,
O=C(O)c1sc(-c2ccc(Cl)c(Cl)c2)cc1NC(=O)N(Cc1ccccc1)Cc1ccccc1,6,,> 25,> 25,> 25,> 25,3,
O=C(Nc1ccccc1)Nc1cc(-c2ccc(Cl)c(Cl)c2)sc1C(=O)O,25,,12,> 50,12,> 50,6,
CCN(Cc1ccccc1)C(=O)Nc1cc(-c2ccc(C#N)cc2)sc1C(=O)O,133,3.88,25,,,,,
CCN(Cc1ccccc1)C(=O)Nc1cc(-c2cc(Cl)ccc2Cl)sc1C(=O)O,35,4.46,9,,,,,
CCCC/C(C)=C/C=C(\C)C(=O)c1c(O)cc([C@H](C)CC/C=C/NC(=O)OC)oc1=O [MYXOPYRONIN B],0.35,,0.8,> 25,0.9,> 25,0.5,

SMILES,IC50 [1] [µM],pIC50 [1],MIC (Escherichia coli [2]) [µg/mL],MIC (Pseudomonas aeruginosa) [µg/mL],MIC [4] [µg/mL],MIC (Escherichia coli [5]) [µg/mL],MIC (Staphylococcus aureus) [µg/mL],other results
CCN(Cc1ccccc1)C(=O)Nc1cc(-c2ccc(Cl)cc2)sc1C(=O)OC,,,> 25,,,,,inhibition (Escherichia coli [7]): 2%
CCN(Cc1ccccc1)C(=O)Nc1cc(-c2cc(Cl)cc(Cl)c2)sc1C(=O)O,25,4.6,,,,,,
CCN(Cc1ccccc1)C(=O)Nc1cc(-c2ccc(C(F)(F)F)cc2)sc1C(=O)O,51,4.29,21,,,,,
CCN(Cc1ccccc1)C(=O)Nc1cc(-c2ccc([N+](=O)[O-])cc2)sc1C(=O)O,73,4.14,23,,,,,
CCCCCCNC(=O)Nc1cc(-c2ccc(Cl)c(Cl)c2)sc1C(=O)O,19,,> 25,,,,,
NC(=O)Nc1cc(-c2ccc(Cl)c(Cl)c2)sc1C(=O)O,,,> 25,,,,,inhibition (Escherichia coli [8]): 26%
O=C(NCCc1ccccc1)Nc1cc(-c2ccc(Cl)c(Cl)c2)sc1C(=O)O,26,,8,> 25,7,> 25,6,
CCN(Cc1ccccc1)C(=O)Nc1cc(-c2cccc(C(F)(F)F)c2)sc1C(=O)O,53,4.28,38,,,,,
CCN(Cc1ccccc1)C(=O)Nc1cc(-c2ccc(OC(F)(F)F)cc2)sc1C(=O)O,45,4.35,21,> 100,20,> 100,9,
CO[C@H]1/C=C/O[C@@]2(C)Oc3c(C)c(O)c4c(O)c(c(/C=N/N5CCN(C)CC5)c(O)c4c3C2=O)NC(=O)/C(C)=C\C=C\[C@H](C)[C@H](O)[C@@H](C)[C@@H](O)[C@@H](C)[C@H](OC(C)=O)[C@@H]1C [RIFAMPIN],0.03,,5,13,4.8,7,0.02,
CCCCCNC(=O)Nc1cc(-c2ccc(Cl)c(Cl)c2)sc1C(=O)O,35,,10,> 25,8,> 25,> 25,
CCN(Cc1ccccc1)C(=O)Nc1cc(-c2ccc(C)cc2)sc1C(=O)O,137,3.86,21,,,,,
CCN(Cc1ccccc1)C(=O)Nc1cc(-c2ccc(Cl)c(Cl)c2)sc1C(=O)O,22,4.66,10,> 25,11,> 25,8,inhibition (Escherichia coli [9]): 60%
CN(Cc1ccccc1)C(=O)Nc1cc(-c2ccc(Cl)c(Cl)c2)sc1C(=O)O,,,5,,,,,inhibition (Escherichia coli [8]): 12%
CN(C(=O)Nc1cc(-c2ccc(Cl)c(Cl)c2)sc1C(=O)O)c1ccccc1,45,,9,,,,,
CC(C)NC(=O)Nc1cc(-c2ccc(Cl)c(Cl)c2)sc1C(=O)O,,,15,,,,,inhibition (Escherichia coli [8]): 26%
CCN(Cc1ccccc1)C(=O)Nc1cc(-c2ccccc2)sc1C(=O)O,292,3.52,17,,,,,
CCCCN(CCc1ccccc1)C(=O)Nc1cc(-c2ccc(Cl)c(Cl)c2)sc1C(=O)O,7,,> 25,,,,,
CCCCN(C(=O)Nc1cc(-c2ccc(Cl)c(Cl)c2)sc1C(=O)O)c1ccccc1,14,,> 25,,,,,
CCCCNC(=O)Nc1cc(-c2ccc(Cl)c(Cl)c2)sc1C(=O)O,91,,13,,,,,
